# From ChEMBL document CHEMBL1134325, “Diaminoindanes as microsomal triglyceride transfer protein inhibitors” (J Med Chem, 2001)
# “And” between values parts separate entries of the source, which are not always exact repeats. Identical values can stand only once.
# How the values were obtained:
# [1] = system: Rattus norvegicus; assay: Inhibition of plasma triglycerides in normolipidemic rats after 24 h of 50 mg/kg oral dosing; no significant change; format: functional, organism-based; set-up: dose 50 mg/kg
# Outline: (§1)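 Overnight-fasted normolipidemic rats received a single oral dose in cornstarch vehicle. Blood was drawn at 2, 6 and 24 h post-dose and assayed for triglycerides and total cholesterol, with free access to food after the 6 h sample. Value is mean percent inhibition versus a separate vehicle-treated group, unpaired t test p < 0.05, NS = no significant change, N = 6.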
# [2] = system: Rattus norvegicus; assay: Inhibition of total cholesterol in normolipidemic rats after 24 hr of 50 mg/kg oral dosing; no significant change; format: functional, organism-based; set-up: dose 50 mg/kg; outline: as §1
# [3] = system: Rattus norvegicus; assay: Inhibition of plasma triglycerides in normolipidemic rats after 2 hr of 50 mg/kg oral dosing; format: functional; outline: as §1
# [4] = system: Rattus norvegicus; assay: Inhibition of plasma triglycerides in normolipidemic rats after 6 h of […] mg/kg oral dosing; no significant change; format: functional, organism-based; set-up: dose 50 mg/kg
# [5] = molecular target: T1, Microsomal triglyceride transfer protein large subunit (Homo sapiens, UniProt P55157); assay: In vitro inhibitory activity against MTP using MTP transfer assay
# T1 sequence (P55157 whole entry): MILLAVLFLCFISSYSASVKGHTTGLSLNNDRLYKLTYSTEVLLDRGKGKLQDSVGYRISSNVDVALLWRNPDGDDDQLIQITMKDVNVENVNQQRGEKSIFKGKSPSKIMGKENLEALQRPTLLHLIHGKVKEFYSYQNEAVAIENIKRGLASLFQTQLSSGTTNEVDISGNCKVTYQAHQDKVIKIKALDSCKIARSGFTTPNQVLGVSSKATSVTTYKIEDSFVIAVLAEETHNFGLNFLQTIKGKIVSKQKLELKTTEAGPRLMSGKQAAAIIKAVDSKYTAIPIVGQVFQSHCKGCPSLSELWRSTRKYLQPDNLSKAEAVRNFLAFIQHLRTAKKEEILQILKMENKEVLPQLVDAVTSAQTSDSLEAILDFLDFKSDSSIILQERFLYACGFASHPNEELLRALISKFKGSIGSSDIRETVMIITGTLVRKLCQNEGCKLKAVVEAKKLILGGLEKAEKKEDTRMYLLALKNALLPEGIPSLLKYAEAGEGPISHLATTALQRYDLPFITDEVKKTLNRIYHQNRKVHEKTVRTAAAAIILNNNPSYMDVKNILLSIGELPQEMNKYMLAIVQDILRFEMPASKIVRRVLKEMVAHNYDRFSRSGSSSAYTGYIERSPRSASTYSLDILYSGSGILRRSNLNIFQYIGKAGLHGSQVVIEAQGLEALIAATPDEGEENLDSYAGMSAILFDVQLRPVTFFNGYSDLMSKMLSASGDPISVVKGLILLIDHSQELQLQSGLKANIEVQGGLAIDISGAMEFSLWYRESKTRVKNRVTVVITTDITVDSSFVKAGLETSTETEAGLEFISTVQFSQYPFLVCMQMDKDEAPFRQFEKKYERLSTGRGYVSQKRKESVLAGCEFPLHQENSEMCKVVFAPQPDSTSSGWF
# [6] = system: Rattus norvegicus; assay: Inhibition of total cholesterol in normolipidemic rats after 2 hr of 50 mg/kg oral dosing; no significant change; format: functional, organism-based; set-up: dose 50 mg/kg; outline: as §1
# [7] = system: Rattus norvegicus; assay: Inhibition of total cholesterol in normolipidemic rats after 6 h of […] mg/kg oral dosing; no significant change; format: functional, organism-based; set-up: dose 50 mg/kg
# [8] = system: Rattus norvegicus; assay: Inhibition of plasma triglycerides in normolipidemic rats after 2 hr of 50 mg/kg oral dosing; no significant change; format: functional, organism-based; set-up: dose 50 mg/kg; outline: as §1
# [9] = system: Rattus norvegicus; assay: Inhibition of plasma triglycerides in normolipidemic rats after 24 hr of 50 mg/kg oral dosing; No significant change; format: functional, organism-based; set-up: dose 50 mg/kg; outline: as §1
# [10] = system: Rattus norvegicus; assay: (§2) Inhibition of total cholesterol in normolipidemic rats after 24 hr of 50 mg/kg oral dosing; format: functional, organism-based; set-up: dose 50 mg/kg; outline: as §1
# [11] = system: Canis familiaris; assay: Inhibition of plasma total triglycerides in the normolipidemic dogs after day 2 of oral administration of 5 mg/kg/day.; format: functional, Canis lupus familiaris
# Outline: (§3)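 Normolipidemic dogs dosed once daily for 4 days by oral gavage, compound suspended in cornstarch vehicle. Plasma sampled 24 h after dosing on days 0, 2, 3 and 4, assayed for triglycerides and total cholesterol (mg/dL). Mean percent inhibition versus day-0 level is given for treated dogs; n = 6 per group; significance by one-way ANOVA, p < 0.05.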
# [12] = system: Rattus norvegicus; assay: Inhibition of plasma triglycerides in normolipidemic rats after 6 hr of 10 mg/kg oral dosing; format: functional; outline: as §1
# [13] = system: Rattus norvegicus; assay: Inhibition of total cholesterol in normolipidemic rats after 24 hr of 10 mg/kg oral dosing; no significant change; format: functional, organism-based; set-up: dose 10 mg/kg; outline: as §1
# [14] = system: Rattus norvegicus; assay: Inhibition of plasma triglycerides in normolipidemic rats after 24 hr of 50 mg/kg oral dosing; format: functional; outline: as §1
# [15] = system: Canis familiaris; assay: Inhibition of plasma total cholesterol in the normolipidemic dogs after day 3 of oral administration of 5 mg/kg/day.; format: functional, Canis lupus familiaris; outline: as §3
# [16] = system: Rattus norvegicus; assay: Inhibition of plasma triglycerides in normolipidemic rats after 2 hr of 10 mg/kg oral dosing; format: functional; outline: as §1
# [17] = system: Rattus norvegicus; assay: Inhibition of plasma triglycerides in normolipidemic rats after 24 hr of 10 mg/kg oral dosing; no significant change; format: functional, organism-based; set-up: dose 10 mg/kg; outline: as §1
# [18] = system: Canis familiaris; assay: Inhibition of plasma total cholesterol in the normolipidemic dogs after day 2 of oral administration of 5 mg/kg/ day.; format: functional, Canis lupus familiaris; outline: as §3
# [19] = system: Rattus norvegicus; assay: Inhibition of total cholesterol in normolipidemic rats after 2 h of 5 mg/kg oral dosing; format: functional; outline: as §1
# [20] = system: Canis familiaris; assay: Inhibition of plasma total triglycerides in the normolipidemic dogs after day 3 of oral administration of 5 mg/kg/day.; format: functional, Canis lupus familiaris
# [21] = system: Canis familiaris; assay: Inhibition of plasma total cholesterol in the normolipidemic dogs after day 0 of oral administration of 5 mg/kg/day.; format: functional, Canis lupus familiaris; outline: as §3
# [22] = system: Canis familiaris; assay: Inhibition of plasma total triglycerides in the normolipidemic dogs after day 0 of oral administration of 5 mg/kg/day.; format: functional, Canis lupus familiaris; outline: as §3
# [23] = system: Rattus norvegicus; assay: Inhibition of total cholesterol in normolipidemic rats after 24 hr of 5 mg/kg oral dosing; no significant change; format: functional, organism-based; set-up: dose 5 mg/kg; outline: as §1
# [24] = system: Rattus norvegicus; assay: Inhibition of plasma triglycerides in normolipidemic rats after 6 hr of 50 mg/kg oral dosing; format: functional; outline: as §1
# [25] = system: Rattus norvegicus; assay: Inhibition of total cholesterol in normolipidemic rats after 6 hr of 5 mg/kg oral dosing; format: functional; outline: as §1
# [26] = system: Canis familiaris; assay: Inhibition of plasma total triglycerides in the normolipidemic dogs after day 4 of oral administration of 5 mg/kg/day; format: functional, Canis lupus familiaris
# [27] = system: Rattus norvegicus; assay: Inhibition of total cholesterol in normolipidemic rats after 2 hr of 10 mg/kg oral dosing; format: functional; outline: as §1
# [28] = system: Canis familiaris; assay: Inhibition of plasma total cholesterol in the normolipidemic dogs after day 4 of oral administration of 5 mg/kg/day; format: functional, Canis lupus familiaris; outline: as §3
# [29] = system: Rattus norvegicus; assay: Inhibition of total cholesterol in normolipidemic rats after 6 hr of 10 mg/kg oral dosing; format: functional; outline: as §1
# [30] = system: Rattus norvegicus; assay: Inhibition of total cholesterol in normolipidemic rats after 2 hr of 50 mg/kg oral dosing; format: functional; outline: as §1
# [31] = system: Rattus norvegicus; assay: Inhibition of total cholesterol in normolipidemic rats after 6 hr of 50 mg/kg oral dosing; format: functional; outline: as §1
# [32] = system: Rattus norvegicus; assay: as §2; format: functional; outline: as §1
# [33] = system: Rattus norvegicus; assay: Inhibition of plasma triglycerides in normolipidemic rats after 24 hr of 5 mg/kg oral dosing; no significant change; format: functional, organism-based; set-up: dose 5 mg/kg; outline: as §1
# [34] = system: Rattus norvegicus; assay: Inhibition of plasma triglycerides in normolipidemic rats after 2 hr of 5 mg/kg oral dosing; format: functional; outline: as §1
# [35] = system: Rattus norvegicus; assay: Inhibition of plasma triglycerides in normolipidemic rats after 6 h of 5 mg/kg oral dosing; format: functional; outline: as §1
# [36] = molecular target: Apolipoprotein B-100 (Homo sapiens) (UniProt P04114); assay: Inhibition of apolipoprotein B (apoB) secreted by human hepatoma cells (Hep G2) at 100 nM
# Sequence of Apolipoprotein B-100 (Homo sapiens) (P04114 whole entry): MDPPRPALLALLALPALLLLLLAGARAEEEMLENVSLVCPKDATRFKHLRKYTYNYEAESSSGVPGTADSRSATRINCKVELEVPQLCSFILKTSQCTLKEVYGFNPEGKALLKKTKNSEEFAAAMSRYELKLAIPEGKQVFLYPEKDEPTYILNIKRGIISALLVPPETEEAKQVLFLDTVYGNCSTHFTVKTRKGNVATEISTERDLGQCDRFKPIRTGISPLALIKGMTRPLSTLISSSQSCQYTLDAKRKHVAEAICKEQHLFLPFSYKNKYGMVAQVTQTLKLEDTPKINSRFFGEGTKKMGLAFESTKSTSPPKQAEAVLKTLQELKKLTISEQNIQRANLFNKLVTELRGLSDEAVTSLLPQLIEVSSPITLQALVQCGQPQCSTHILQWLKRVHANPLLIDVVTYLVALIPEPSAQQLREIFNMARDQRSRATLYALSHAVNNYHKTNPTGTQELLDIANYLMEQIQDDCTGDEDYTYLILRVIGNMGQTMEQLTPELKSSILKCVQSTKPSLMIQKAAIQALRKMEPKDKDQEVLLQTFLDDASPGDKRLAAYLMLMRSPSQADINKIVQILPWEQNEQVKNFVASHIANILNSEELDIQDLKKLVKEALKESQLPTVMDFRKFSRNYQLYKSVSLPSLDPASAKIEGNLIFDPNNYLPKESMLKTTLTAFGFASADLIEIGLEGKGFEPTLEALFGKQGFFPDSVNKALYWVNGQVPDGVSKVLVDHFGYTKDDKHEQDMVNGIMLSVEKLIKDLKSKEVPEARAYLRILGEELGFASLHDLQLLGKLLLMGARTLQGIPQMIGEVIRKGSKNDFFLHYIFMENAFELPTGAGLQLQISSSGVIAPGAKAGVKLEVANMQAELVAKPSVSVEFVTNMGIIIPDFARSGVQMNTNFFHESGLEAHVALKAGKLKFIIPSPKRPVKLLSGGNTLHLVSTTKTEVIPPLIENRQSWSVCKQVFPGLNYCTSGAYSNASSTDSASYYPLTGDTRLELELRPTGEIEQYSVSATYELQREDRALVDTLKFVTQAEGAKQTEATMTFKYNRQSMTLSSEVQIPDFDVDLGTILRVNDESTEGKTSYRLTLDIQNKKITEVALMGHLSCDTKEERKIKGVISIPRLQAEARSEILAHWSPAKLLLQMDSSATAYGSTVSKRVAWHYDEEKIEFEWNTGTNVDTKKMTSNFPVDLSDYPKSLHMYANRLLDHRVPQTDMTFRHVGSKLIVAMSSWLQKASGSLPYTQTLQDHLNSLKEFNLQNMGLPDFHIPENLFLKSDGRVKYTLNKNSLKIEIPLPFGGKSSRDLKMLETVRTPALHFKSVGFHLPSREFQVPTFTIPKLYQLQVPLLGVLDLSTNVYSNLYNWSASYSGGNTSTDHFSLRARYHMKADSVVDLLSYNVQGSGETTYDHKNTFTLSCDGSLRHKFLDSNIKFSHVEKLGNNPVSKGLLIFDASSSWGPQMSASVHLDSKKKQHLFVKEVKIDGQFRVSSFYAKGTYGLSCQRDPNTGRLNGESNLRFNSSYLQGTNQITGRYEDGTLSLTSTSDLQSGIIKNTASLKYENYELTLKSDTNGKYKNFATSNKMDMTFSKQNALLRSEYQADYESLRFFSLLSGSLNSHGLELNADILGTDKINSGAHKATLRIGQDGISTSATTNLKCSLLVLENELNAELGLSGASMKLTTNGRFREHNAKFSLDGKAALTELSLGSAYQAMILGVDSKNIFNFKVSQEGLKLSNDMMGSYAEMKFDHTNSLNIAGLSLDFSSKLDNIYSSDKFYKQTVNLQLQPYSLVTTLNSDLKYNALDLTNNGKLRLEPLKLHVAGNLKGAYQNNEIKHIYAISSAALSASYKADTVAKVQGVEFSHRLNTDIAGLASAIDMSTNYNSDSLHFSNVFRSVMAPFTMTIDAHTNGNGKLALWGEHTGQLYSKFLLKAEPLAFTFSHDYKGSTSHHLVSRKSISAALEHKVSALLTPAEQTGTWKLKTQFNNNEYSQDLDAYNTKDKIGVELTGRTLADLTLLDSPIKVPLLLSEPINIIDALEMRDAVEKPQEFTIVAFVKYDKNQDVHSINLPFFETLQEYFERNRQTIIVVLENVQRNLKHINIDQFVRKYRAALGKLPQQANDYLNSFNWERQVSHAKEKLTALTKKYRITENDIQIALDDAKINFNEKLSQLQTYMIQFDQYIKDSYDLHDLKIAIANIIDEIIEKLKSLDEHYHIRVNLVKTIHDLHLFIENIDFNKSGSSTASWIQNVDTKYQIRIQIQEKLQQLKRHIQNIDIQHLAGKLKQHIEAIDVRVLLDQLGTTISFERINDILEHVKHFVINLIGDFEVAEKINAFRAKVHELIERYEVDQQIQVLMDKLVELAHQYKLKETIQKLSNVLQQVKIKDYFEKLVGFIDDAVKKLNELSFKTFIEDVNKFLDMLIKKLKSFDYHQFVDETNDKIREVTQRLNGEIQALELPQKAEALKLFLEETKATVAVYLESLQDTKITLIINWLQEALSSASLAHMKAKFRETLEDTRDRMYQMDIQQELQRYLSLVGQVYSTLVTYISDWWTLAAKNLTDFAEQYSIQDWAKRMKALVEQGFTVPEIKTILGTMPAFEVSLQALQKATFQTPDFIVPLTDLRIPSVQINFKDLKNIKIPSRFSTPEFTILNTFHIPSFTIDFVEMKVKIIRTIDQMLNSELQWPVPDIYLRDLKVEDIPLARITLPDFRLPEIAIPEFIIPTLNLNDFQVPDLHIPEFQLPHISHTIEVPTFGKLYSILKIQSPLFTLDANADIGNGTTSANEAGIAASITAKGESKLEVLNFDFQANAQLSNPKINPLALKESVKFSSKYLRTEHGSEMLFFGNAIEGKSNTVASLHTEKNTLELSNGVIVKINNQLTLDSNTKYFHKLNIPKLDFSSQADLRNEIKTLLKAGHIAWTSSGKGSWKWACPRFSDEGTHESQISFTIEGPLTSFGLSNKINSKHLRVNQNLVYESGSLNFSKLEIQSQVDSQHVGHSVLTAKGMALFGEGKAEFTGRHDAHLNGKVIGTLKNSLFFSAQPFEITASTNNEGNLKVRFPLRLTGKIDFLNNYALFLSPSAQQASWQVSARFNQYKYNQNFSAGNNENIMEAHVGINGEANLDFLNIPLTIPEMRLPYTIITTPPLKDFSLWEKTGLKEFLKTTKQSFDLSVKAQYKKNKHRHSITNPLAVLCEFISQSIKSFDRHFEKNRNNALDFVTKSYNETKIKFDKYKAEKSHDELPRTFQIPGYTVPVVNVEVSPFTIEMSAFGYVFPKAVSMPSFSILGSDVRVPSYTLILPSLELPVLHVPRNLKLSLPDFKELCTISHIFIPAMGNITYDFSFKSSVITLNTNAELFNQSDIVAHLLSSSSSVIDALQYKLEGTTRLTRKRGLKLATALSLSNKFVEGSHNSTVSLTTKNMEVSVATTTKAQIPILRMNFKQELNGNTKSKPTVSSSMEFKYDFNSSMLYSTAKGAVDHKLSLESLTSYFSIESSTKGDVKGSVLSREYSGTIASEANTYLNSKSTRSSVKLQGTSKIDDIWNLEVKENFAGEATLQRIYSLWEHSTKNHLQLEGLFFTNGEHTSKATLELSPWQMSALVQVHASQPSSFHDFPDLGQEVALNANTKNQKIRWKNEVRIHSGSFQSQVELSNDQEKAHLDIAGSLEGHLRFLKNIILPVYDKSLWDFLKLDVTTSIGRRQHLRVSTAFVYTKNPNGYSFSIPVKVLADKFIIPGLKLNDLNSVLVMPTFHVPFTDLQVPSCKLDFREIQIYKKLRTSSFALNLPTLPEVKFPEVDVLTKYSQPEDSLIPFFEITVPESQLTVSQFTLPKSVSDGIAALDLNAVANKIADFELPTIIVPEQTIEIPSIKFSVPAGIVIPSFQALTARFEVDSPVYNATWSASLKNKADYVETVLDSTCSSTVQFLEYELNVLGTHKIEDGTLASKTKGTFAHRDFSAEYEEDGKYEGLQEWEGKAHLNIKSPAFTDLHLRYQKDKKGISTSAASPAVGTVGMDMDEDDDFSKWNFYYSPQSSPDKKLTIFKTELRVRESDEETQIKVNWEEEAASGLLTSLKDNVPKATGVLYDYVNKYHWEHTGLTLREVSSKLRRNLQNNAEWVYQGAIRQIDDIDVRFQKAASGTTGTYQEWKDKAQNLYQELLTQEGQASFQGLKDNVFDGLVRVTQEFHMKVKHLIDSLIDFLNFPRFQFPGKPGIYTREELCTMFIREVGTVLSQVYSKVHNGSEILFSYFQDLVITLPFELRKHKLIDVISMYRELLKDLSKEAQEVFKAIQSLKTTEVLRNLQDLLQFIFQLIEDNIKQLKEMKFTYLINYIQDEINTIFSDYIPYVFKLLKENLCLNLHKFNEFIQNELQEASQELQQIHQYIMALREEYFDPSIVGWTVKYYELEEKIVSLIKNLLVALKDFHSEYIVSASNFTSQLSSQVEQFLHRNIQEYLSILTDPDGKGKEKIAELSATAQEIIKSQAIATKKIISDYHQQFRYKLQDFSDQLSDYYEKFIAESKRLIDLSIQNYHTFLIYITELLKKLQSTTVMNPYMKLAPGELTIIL
smiles,measurement,setting,value
COC(=O)NCC1Cc2ccc(NC(=O)c3cccc(C)c3-c3ccc(C(F)(F)F)cc3)cc2C1 (stereo unspecified),NS,[1],no significant change
same,NS,[2],no significant change
same,Reduction,[3],49%
same,NS,[4],no significant change
same,IC50,[5],24 nM
same,NS,[6],no significant change
same,NS,[7],no significant change
COC(=O)N[C@H]1Cc2ccc(NC(=O)c3cc(C)ccc3-c3ccc(C(F)(F)F)cc3)cc2C1,NS,[8],no significant change
same,NS,[2],no significant change
same,NS,[4],no significant change
same,IC50,[5],170 nM
same,NS,[6],no significant change
same,NS,[9],no significant change
same,NS,[7],no significant change
COC(=O)NCCC1Cc2ccc(NC(=O)c3cccc(C)c3-c3ccc(C(F)(F)F)cc3)cc2C1 (stereo unspecified),NS,[8],no significant change
same,NS,[1],no significant change
same,NS,[4],no significant change
same,IC50,[5],70 nM
same,NS,[10],no significant change
same,NS,[6],no significant change
same,NS,[7],no significant change
Cc1cccc(C(=O)Nc2ccc3c(c2)C[C@H](NS(=O)(=O)c2cccs2)C3)c1-c1ccc(C(F)(F)F)cc1,Lipid level,[11],<24 mg/dL
same,Reduction,[12],56%
same,NS,[13],no significant change
same,Reduction,[14],76%
same,Lipid level,[15],<72 mg/dL
same,Reduction,[16],83%
same,NS,[17],no significant change
same,Lipid level,[18],<81 mg/dL
same,Reduction,[19]; 5 mg/kg,25% and 23%
same,Lipid level,[20],<24 mg/dL
same,Lipid level,[21],120 mg/dL
same,Lipid level,[22],31 mg/dL
same,Reduction,[3]; 50 mg/kg,88% and 83%
same,NS,[23],no significant change
same,IC50,[5],50 nM
same,Reduction,[24]; 50 mg/kg,83% and 56%
same,Reduction,[25]; 5 mg/kg,50% and 34%
same,Lipid level,[26],<20 mg/dL
same,Reduction,[27],26%
same,Lipid level,[28],<70 mg/dL
same,Reduction,[29],39%
Cc1cc(C)c(-c2ccc(C(F)(F)F)cc2)c(C(=O)Nc2ccc3c(c2)C[C@H](NS(=O)(=O)c2cccs2)C3)c1,Reduction,[14],46%
same,Reduction,[30],21%
same,Reduction,[31],34%
same,Reduction,[32],47%
same,Reduction,[3],77%
same,IC50,[5],20 nM
same,Reduction,[24],48%
O=C(Nc1ccc2c(c1)C[C@@H](NS(=O)(=O)c1ccccc1)C2)c1ccccc1-c1ccc(C(F)(F)F)cc1,NS,[8],no significant change
same,NS,[1],no significant change
same,NS,[2],no significant change
same,NS,[4],no significant change
same,IC50,[5],650 nM
same,NS,[6],no significant change
same,NS,[7],no significant change
COC(=O)N[C@@H]1Cc2ccc(NC(=O)c3cccc(C)c3-c3ccc(C(F)(F)F)cc3)cc2C1,NS,[33],no significant change
same,Reduction,[30],27%
same,NS,[1],no significant change
same,Reduction,[19],33%
same,NS,[2],no significant change
same,Reduction,[31],43%
same,Reduction,[3],78%
same,NS,[23],no significant change
same,IC50,[5],70 nM
same,Reduction,[24],74%
same,Reduction,[25],45%
same,Reduction,[34],85%
same,Reduction,[35],71%
Cc1cccc(C(=O)Nc2ccc3c(c2)C[C@H](NCc2ccccn2)C3)c1-c1ccc(C(F)(F)F)cc1,IC50,[5],410 nM
same,inhibition,[36],30%
